Tests used:
[1] = system: MCF7 cells; assay: MTT assay, MCF7 cell proliferation; type: cell-based; details: Homo sapiens, MCF7, 24 h, read-out: IC50, MCF7 cell proliferation
Summary of the method: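 MCF7 cells were grown in DMEM or RPMI-1640 with 10% FBS at 37 °C and 5% CO2, then seeded in 96-well plates. Test compound was added at various amounts, with DMSO as vehicle, for 24 h. MTT (5 mg/mL stock) was added for 4 h, then SDS-HCl overnight. A570 was read and IC50 calculated by the plate reader. Values are mean ± SD of triplicate assays.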

[2] = target: T1, SHP1 (Homo sapiens, UniProt P29350); assay: PTP activity assay; type: biochemical; details: for inhibition type (Lineweaver–Burk plot), SHP1: Lineweaver–Burk plot analysis
T1 sequence (P29350 244-515 limits assumed): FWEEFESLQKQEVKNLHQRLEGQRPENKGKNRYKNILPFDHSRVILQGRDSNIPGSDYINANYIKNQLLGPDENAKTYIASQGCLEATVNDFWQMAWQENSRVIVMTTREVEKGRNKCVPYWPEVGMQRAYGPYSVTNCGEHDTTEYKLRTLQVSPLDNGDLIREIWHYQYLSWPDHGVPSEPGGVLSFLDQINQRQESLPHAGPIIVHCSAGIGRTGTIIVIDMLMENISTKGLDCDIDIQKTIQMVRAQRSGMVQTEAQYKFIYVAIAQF
Summary of the method: (§1)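 Human catalytic domains were His-tagged, expressed in E. coli BL21(DE3) with 0.4 mM IPTG overnight at 20 °C, and purified under native conditions. The pNPP hydrolysis buffer was 10 mM NaAc-HAc, 1 mM EDTA, 1 mM DTT, pH 5.5, with 0.1 vol % test compound or DMSO at 37 °C. A405 was read every 20 s for 30 min.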

[3] = system: MCF7 cells; assay: RNA sequencing assay of treated MCF7 cells; type: cell-based, Human; details: vs control, three repeats
Summary of the method: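 MCF7 cells were treated with test compound alongside a control group, three repeats per group. Libraries were prepared with NEBNext Ultra and sequenced on an Illumina HiSeq. Differential expression used DESeq/Cuffdiff with cutoffs of log2 fold change >1 or […], Q value <0.05 and FPKM >1.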

[4] = target: T2, PTP1B (Homo sapiens, UniProt P18031); assay: PTP activity assay; type: biochemical; details: for inhibition type (Lineweaver–Burk plot), PTP1B: Lineweaver–Burk plot analysis
T2 sequence (P18031 3-277 limits assumed): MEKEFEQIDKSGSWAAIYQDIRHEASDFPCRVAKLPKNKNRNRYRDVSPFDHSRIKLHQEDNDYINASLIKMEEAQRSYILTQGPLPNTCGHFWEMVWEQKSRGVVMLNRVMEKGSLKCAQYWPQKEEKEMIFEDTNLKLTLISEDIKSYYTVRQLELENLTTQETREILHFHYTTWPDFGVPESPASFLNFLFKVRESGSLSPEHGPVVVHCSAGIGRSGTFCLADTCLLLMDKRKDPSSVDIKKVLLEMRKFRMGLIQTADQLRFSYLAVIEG
Summary of the method: as §1

[5] = target: T3, LYP (Homo sapiens, UniProt Q9Y2R2); assay: PTP activity assay; type: biochemical
T3 sequence (Q9Y2R2 24-289 limits assumed): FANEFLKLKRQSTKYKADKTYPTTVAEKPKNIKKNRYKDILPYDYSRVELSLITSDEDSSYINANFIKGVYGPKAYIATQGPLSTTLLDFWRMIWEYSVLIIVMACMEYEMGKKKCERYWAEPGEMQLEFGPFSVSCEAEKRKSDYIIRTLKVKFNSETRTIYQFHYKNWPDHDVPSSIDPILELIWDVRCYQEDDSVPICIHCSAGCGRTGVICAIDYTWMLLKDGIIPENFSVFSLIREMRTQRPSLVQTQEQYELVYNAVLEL
Summary of the method: as §1

[6] = system: MCF7 cells; assay: Colony formation assay; type: cell-based, Human; details: 0.15, 0.45 and 0.75 μM, 6 days
[7] = target: T4, SHP2 (Homo sapiens, UniProt Q06124); assay: PTP activity assay; type: biochemical; details: for inhibition type (Lineweaver–Burk plot), SHP2: Lineweaver–Burk plot analysis
T4 sequence (Q06124 247-517 limits assumed): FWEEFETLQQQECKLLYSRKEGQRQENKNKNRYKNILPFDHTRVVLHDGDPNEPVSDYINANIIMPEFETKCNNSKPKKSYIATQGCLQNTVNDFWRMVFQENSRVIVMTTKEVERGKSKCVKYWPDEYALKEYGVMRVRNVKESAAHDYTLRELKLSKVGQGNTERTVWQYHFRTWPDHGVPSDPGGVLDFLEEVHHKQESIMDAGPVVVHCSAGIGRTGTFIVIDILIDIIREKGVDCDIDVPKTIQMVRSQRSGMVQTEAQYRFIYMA
Summary of the method: as §1

[8] = system: p-ERK; assay: Western blotting of ERK phosphorylation in MCF7 cells; type: cell-based, Human; details: MCF7 cells, 1.5, 7.5 and 15 μM, 24 h
Summary of the method: (§2)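 MCF7 cells were treated for 24 h with 0, 1.5, 7.5 or 15 μM test compound. Lysates were immunoblotted with antibodies to c-JUN, p-ERK and total ERK, with GAPDH as internal control.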

[9] = target: T5, STEP (Homo sapiens, UniProt P54829); assay: PTP activity assay; type: biochemical
T5 sequence (P54829 300-555 limits assumed): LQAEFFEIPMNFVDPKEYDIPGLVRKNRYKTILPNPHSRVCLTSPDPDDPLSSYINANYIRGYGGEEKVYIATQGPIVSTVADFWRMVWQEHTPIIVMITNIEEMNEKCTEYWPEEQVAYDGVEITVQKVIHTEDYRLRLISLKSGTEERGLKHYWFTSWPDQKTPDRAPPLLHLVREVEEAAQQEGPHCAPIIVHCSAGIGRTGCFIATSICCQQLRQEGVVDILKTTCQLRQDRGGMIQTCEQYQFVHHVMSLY
Summary of the method: as §1

[10] = system: c-JUN; assay: Western blotting of c-JUN in MCF7 cells; type: cell-based, Human; details: MCF7 cells, 1.5, 7.5 and 15 μM, 24 h
Summary of the method: as §2

Row | Compound | IC50 [1] | IC50 [2] | inhibition type (Lineweaver–Burk plot), SHP1 [2] | CXCL2 log 2 fold change [3] | CXCL3 log 2 fold change [3] | CXCL8 log 2 fold change [3] | CXCL10 log 2 fold change [3] | DDIT3 log 2 fold change [3] | GADD45A log 2 fold change [3] | IFI16 log 2 fold change [3] | IFI27 log 2 fold change [3] | IL1A log 2 fold change [3] | IL1B log 2 fold change [3] | IL6 log 2 fold change [3] | IL18 log 2 fold change [3] | IL24 log 2 fold change [3] | IL32 log 2 fold change [3] | IL33 log 2 fold change [3] | IRF1 log 2 fold change [3] | IRF7 log 2 fold change [3] | also measured
1 | O=c1[nH]cc(F)c(=O)[nH]1 [5-fluorouracil, reference compound] | 25.1 ± 8.8 µM |  |  |  |  |  |  |  |  |  |  |  |  |  |  |  |  |  |  |  | 
2 | CC(=O)OC[C@]12Oc3c(-c4ccc(O)c5c4O[C@@]4(COC(C)=O)C(=C(O)C[C@@H](C)[C@H]4OC(C)=O)C5=O)ccc(O)c3C(=O)C1=C(O)C[C@@H](C)[C@H]2OC(C)=O [PXA, Phomoxanthone A] | 16.4 ± 1.96 µM | 36.5 ± 2.02 µM | competitive inhibitors | 3.24 | 1.65 | 5.45 | 6.84 | 2.87 | 1.41 | 1.18 | 4.22 | 4.78 | 3.30 | 4.00 | 1.78 | 6.37 | 1.57 | 4.45 | 1.50 | 2.76 | JUN log 2 fold change [3]: 3.32; NFKB2 log 2 fold change [3]: 1.62; RELB log 2 fold change [3]: 2.43; XAF1 log 2 fold change [3]: 4.83; IC50 [4]: 13 ± 1.13 µM; inhibition type (Lineweaver–Burk plot), PTP1B [4]: noncompetitive inhibitors; IC50 [5]: > 150 µM; colony formation of MCF7 cells [6]: significantly reduced the colony formation; IC50 [7]: 20.5 ± 4.45 µM; inhibition type (Lineweaver–Burk plot), SHP2 [7]: noncompetitive inhibitors; ERK phosphorylation (western blot) [8]: increased ERK phosphorylation; IC50 [9]: > 150 µM; JUN protein expression (western blot) [10]: upregulated the JUN protein expression
3 | CC(=O)OC[C@]12Oc3ccc(-c4ccc(O)c5c4O[C@@]4(COC(C)=O)C(=C(O)C[C@@H](C)[C@H]4OC(C)=O)C5=O)c(O)c3C(=O)C1=C(O)C[C@@H](C)[C@H]2OC(C)=O [PXB, Phomoxanthone B] | 16.2 ± 2.59 µM | 32.1 ± 3.74 µM | competitive inhibitors | 3.19 | 1.58 | 5.22 | 5.96 | 2.92 | 1.39 | 1.15 | 4.02 | 4.87 | 3.23 | 3.98 | 1.73 | 7.08 | 1.56 | 4.82 | 1.34 | 2.53 | JUN log 2 fold change [3]: 3.16; NFKB2 log 2 fold change [3]: 1.69; RELB log 2 fold change [3]: 2.51; XAF1 log 2 fold change [3]: 4.41; IC50 [4]: 14.3 ± 2.2 µM; inhibition type (Lineweaver–Burk plot), PTP1B [4]: noncompetitive inhibitors; IC50 [5]: > 150 µM; colony formation of MCF7 cells [6]: significantly reduced the colony formation; IC50 [7]: 11.9 ± 3.02 µM; inhibition type (Lineweaver–Burk plot), SHP2 [7]: noncompetitive inhibitors; ERK phosphorylation (western blot) [8]: increased ERK phosphorylation; IC50 [9]: > 150 µM; JUN protein expression (western blot) [10]: upregulated the JUN protein expression

From paper PMC7557999 (ACS Omega, 2020)
